High-throughput results (PubChem)
EBI2 block – EBI2 (human) antagonism. P32249. EBI2 beta-arrestin recruitment, luminescence, 7a,25-OHC stimulated. inhibition, % at 5 µM. 360,000 tested, 0.81% active. AID 651636; in the data active = inhibition above about 38%;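 also: enzyme fragment complementation signal reports receptor beta-arrestin coupling in cells; 0% = agonist plus DMSO wells and 100% = wells without agonist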
CXCR6 block – CXCR6 (human) receptor inhibition; inhibition, % at 20 µM; O00574; AID 602244; CHO-K1 PathHunter CXCR6 beta-arrestin, luminescence; 360,000 tested, 0.36% active; in the data active = inhibition above about 34%, passing the limit was not always enough;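 also: antagonist mode with CXCL16 agonist at 10 nM final; 0% = 10 nM CXCL16 with DMSO and 100% = unstimulated wells without agonist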
Target sequence (O00574 whole entry, looked up): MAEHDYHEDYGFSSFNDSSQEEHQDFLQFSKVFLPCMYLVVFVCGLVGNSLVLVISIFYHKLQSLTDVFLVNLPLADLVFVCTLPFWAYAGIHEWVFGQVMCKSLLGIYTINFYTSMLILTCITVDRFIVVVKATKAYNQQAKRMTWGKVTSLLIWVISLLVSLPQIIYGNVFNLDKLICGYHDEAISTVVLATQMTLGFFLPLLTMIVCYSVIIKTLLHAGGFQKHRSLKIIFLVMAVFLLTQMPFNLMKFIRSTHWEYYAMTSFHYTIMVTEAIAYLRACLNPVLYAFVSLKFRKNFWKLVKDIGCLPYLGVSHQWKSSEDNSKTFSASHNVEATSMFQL
CCR6 antagonist – blocks CCL20-driven beta-arrestin recruitment at human CCR6. 340,000 tested, 0.49% active. AID 493098. inhibition, % at 20 µM. CHO-K1 CCR6 PathHunter beta-arrestin, luminescence, CCL20-stimulated;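 active = compounds whose inhibition of the agonist-driven luminescence signal at 20 µM reaches about 50%, limit read from the data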;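 also: cells stimulated with CCL20 at 14 nM final; plate controls were DMSO with CCL20 for no effect and DMSO without agonist for full effect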
Target sequence (P51684 whole entry, looked up): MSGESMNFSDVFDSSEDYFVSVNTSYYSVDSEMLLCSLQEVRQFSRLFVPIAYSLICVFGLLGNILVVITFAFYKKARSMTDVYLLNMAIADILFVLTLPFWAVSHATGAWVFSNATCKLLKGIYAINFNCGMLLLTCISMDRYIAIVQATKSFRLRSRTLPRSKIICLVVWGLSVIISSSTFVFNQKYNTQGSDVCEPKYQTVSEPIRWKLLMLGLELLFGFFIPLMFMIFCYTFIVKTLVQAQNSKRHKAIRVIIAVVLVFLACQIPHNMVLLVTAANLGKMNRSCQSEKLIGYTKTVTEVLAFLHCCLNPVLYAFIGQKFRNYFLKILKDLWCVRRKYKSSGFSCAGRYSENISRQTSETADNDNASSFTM
APJ antagonist – blocks the human apelin receptor APJ | inhibition, % at 20 µM | 330,000 tested, 0.32% active | CHO-K1 APJ beta-arrestin complementation, luminescence;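 active = inhibition above about 40% at 20 µM, limit read from the data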;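 also: cells challenged with 10 nM apelin-13 agonist together with compound; plate controls were apelin-13 plus DMSO wells for no effect and DMSO wells lacking apelin-13 for full effect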
APJ ag – activates the human apelin receptor APJ; P35414; CHO-K1 APJ PathHunter beta-arrestin, luminescence; 0% DMSO wells, 100% apelin; activation, % at 20 µM; 330,000 tested, 0.11% active;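 active = activation more than six SD over the plate average, tested at 20 µM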;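 also: 0% = DMSO alone and 100% = apelin-13 at 10 nM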
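Assay system – PathHunter CHO-K1 APJ (AGTRL-1) beta-arrestin reporter cells · Compound – one dose, 20 µM compound, 1% DMSO · Timing – compound 90 min 25 °C, reagent 1 h · Measured by – luminescence from split beta-galactosidase complementation, Galacton Star/Emerald II substrate · Measure – beta-arrestin recruitment to APJ as agonist activity, luminescent signal · Benchmarks – DMSO vs Apelin-13 10 nM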
CXCR6 antag conf – CXCR6 antagonism confirmation, single concentration; 700 tested, 65% active; shares compounds with CXCR6 block; AID 602409; inhibition, % at 20 µM; CHO-K1 CXCR6 PathHunter beta-arrestin, luminescence;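 active = mean inhibition over four retests above 40%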;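 also: receptor stimulated with 10 nM CXCL16 agonist; beta-galactosidase fragment complementation upon beta-arrestin recruitment to receptor; plate controls were CXCL16 plus DMSO for no effect and DMSO without CXCL16 for full effect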
The depositor's hits bear a star; . = no result given. Sampled rows, rich in hits. Any-hit rate of the full collection: about 1.5%.

SMILES	EBI2 block	CXCR6 block	CCR6 antagonist	APJ antagonist	APJ ag	CXCR6 antag conf
Cc1cc(Cl)n2c(nc3cc(F)c(F)cc32)c1C#N	-4.8	43.7*	46.8	.	.	53.4*
CCOC(=O)C1=C[C@@H](C(C)(C)C)N(S(=O)(=O)c2ccc(C)cc2)[C@H]1c1cccc(Cl)c1	0.6	-3.3	.	.	.	.
O=C(COc1cccc(Br)c1)NN=C1c2ccccc2-c2ccccc21	-2.0	-5.6	8.2	2.2	-1.3	.
COc1ccc(-c2c(C(=O)c3ccccc3)[nH]c(N)c2C(=O)c2ccccc2)cc1OC	3.1	41.5*	.	.	.	41.2*
O=c1cc(CSc2ccc(Cl)cc2)nc(-c2ccccc2)[nH]1	-5.3	-9.4	3.4	-3.8	-1.2	.
COc1ccc(-c2ncncc2-c2ccc(OC)c(OC)c2)c(O)c1	1.6	0.9	-3.1	8.9	-1.5	.
O=C(COc1ccc(Br)cc1Cl)NC(=S)N1CCc2ccccc21	4.0	56.9*	44.2	11.8	-4.1	53.4*
O=S(=O)(NC(=S)c1ccccc1)c1ccc(F)cc1	1.0	75.6*	-8.6	26.5	-0.9	-0.2
COc1ccc(NC(=O)c2cccc3c(-c4ccc(O)c(OC)c4)coc23)cc1	9.4	3.7	.	.	.	.
Cc1[nH]nc(C(F)(F)F)c1N=NN1CCOCC1	-9.3	-7.4	-4.6	.	.	.
Cc1ccc2cccc(OC(=O)/C=C\c3ccccc3)c2n1	3.4	43.0*	26.8	17.7	-0.4	39.1
CCNC(=S)N/N=C(\C)c1ccc(Cl)s1	3.2	41.1*	32.1	30.2	-4.8	26.1
Cc1ccc2c(c1)[C@H]1[C@H](CO2)[C@H](c2ccccc2)[C@]2(C)C(=O)N(Cc3ccc(F)cc3)CC(=O)N12	29.9	11.2	-1.6	-3.5	-1.6	.
COC(=O)c1cc([N+](=O)[O-])c(-n2cncn2)c([N+](=O)[O-])c1	10.4	79.1*	96.8*	.	.	95.8*
O=C(NNC(=O)c1cc(-c2ccccc2)nn1-c1ccccc1)c1ccccc1	15.9	45.6*	.	-9.6	-5.0	40.6*
O=C(NC(=S)N(CCc1ccccc1)CCc1ccccc1)c1ccco1	2.2	38.8*	.	22.7	-0.9	50.1*
CCC(C)c1ccc(O)c(NC(=S)NC(=O)c2cccs2)c1 (configuration not stated)	23.5	59.2*	.	.	.	63.6*
CCCn1c(Nc2nc3ccccc3n2C)nc2ccccc21	-9.7	69.9*	84.1*	7.6	2.1	5.3
CCCCC(=O)NC(=S)Nc1ccccc1C(=O)Nc1ccccc1	15.0	50.6*	54.2*	26.6	-4.9	54.5*
CCCNC(=O)NS(=O)(=O)c1ccc(Cl)cc1	-2.7	-1.6	15.3	-8.5	-3.8	.
COc1ccc(S(=O)(=O)N2CCN(Cc3ccc4c(c3)OCO4)CC2)cc1F	-6.2	-4.6	12.6	-5.0	-1.5	.
CCc1ccc(NC(=O)c2nc(S(=O)(=O)Cc3ccccc3)ncc2Cl)cc1	38.8	81.9*	.	-8.9	1.2	79.5*
COc1ccccc1CCC(=O)Nc1ccc(S(=O)(=O)Nc2ncccn2)cc1	-6.6	-7.5	.	.	.	.
O=C(c1ccccc1)c1ccccc1N1C(=O)C=CC1=O	4.0	73.6*	.	26.7	1.2	16.0
CCCCc1ccc(-n2nnnc2SCC(=O)Nc2cc(OC)c([N+](=O)[O-])cc2C)cc1	21.6	74.9*	0.7	6.9	-2.1	13.0
SMILES	EBI2 block	CXCR6 block	CCR6 antagonist	APJ antagonist	APJ ag	CXCR6 antag conf
CCC1=NN(C(=O)c2ccccc2O)C(O)(c2ccccc2)C1 (configuration not stated)	9.4	19.7	43.0	19.0	-5.1	.
CCOC(=O)[C@]12CCCC=C1N(CCC1=CCCCC1)C(=O)[C@H](CC(=O)N1CCN(C(=O)C3CC3)CC1)C2	1.0	.	.	.	.	.
COc1cc(OC)c(NS(=O)(=O)c2cc(C(=O)NCCCN3CCOCC3)ccc2C)cc1Cl	14.2	0.0	.	.	.	.
CC(=O)Nc1ccc(Nc2nc(-c3sc(C)nc3C)cs2)cc1	1.0	-4.1	4.9	-16.7	5.1	.
C[C@H](CO)N1C[C@H](C)[C@H](CN(C)C(=O)Nc2ccc(F)cc2)OCc2ccccc2-c2c(n(C)c3ccccc23)C1=O	-1.3	41.0*	.	.	.	20.1
Cc1ccc(NS(=O)(=O)c2cc([N+](=O)[O-])ccc2NNC(=S)Nc2cc(C)ccc2C)c(C)c1	12.8	63.2*	86.4*	53.4*	-8.1	64.3*
CCCCN1C(=O)C(CC(=O)NC2CC2)CC(C(=O)N(CC)CC)=C1C (configuration not stated)	-5.2	0.6	.	.	.	.
O=C(CSc1nccn1-c1ncc(C(F)(F)F)cc1Cl)c1ccc(Br)cc1	1.6	80.3*	73.9*	11.9	-4.6	-0.7
CC(=O)OC1CCC2(C)C(CCC3C4CC=C(C(C)=O)C4(C)OC(=O)CC32)C1 (configuration not stated)	51.8*	50.4*	.	.	.	45.8*
Cc1cc(OC(=O)Cc2cccc3ccccc23)c([N+](=O)[O-])c(=O)[nH]1	-13.3	39.3*	-9.2	4.9	-5.1	-2.3
COc1ccc(CCNC(=O)/C=C/c2ccc(C)cc2)cc1OC	33.9	-1.5	-13.0	7.4	-4.2	.
CC(=O)OCCN(C)c1cc(SC(C)C)c2nonc2c1[N+](=O)[O-]	-7.9	6.5	24.9	-0.9	3.8	.
CC1(C(=O)Nc2ccc3[nH]ncc3c2)CCN1C(=O)C/C=C/c1ccccc1 (configuration not stated)	20.6	-0.6	.	.	.	.
CC1(C)C(=O)CC[C@@]2(C)[C@H]1CC[C@@]1(C)CC3=C(CC[C@@H]12)[C@@]1(C)CCC(=O)C(C)(C)[C@@H]1CC3	.	.	.	-97.6	15.0	.
O=C1NC[C@@H](CCCCN2C[C@H](Cc3ccc(O)cc3)N(Cc3ccccc3)C(=O)C2=O)N(CC2CCCCC2)C1=O	-4.5	2.6	.	.	.	.
Nc1cccc2c1C(=O)N(C(=O)/C=C/c1cccc(F)c1)C2=O	-0.3	50.4*	53.0*	19.7	0.6	45.0*
CC(C)C[C@H](NC(=O)/C=C/[C@H]1O[C@@H](n2ccc(=O)[nH]c2=O)[C@H](O)[C@@H]1O)C(=O)O	-3.1	4.1	.	.	.	.
O=C(NCc1cccnc1)c1cc(C2CCCCN2S(=O)(=O)Cc2ccccc2)on1 (configuration not stated)	-8.1	-3.2	.	.	.	.
CC1Cc2ccccc2N1C(=S)NC(=O)c1cccc(Br)c1 (configuration not stated)	-2.7	47.5*	.	24.0	0.4	65.4*
CCCOc1ccc(C(=O)NNC(=S)NC(=O)c2ccccc2)cc1	0.2	47.3*	65.0*	36.5	-3.4	33.0
COc1ccc(C2c3ccc(O)cc3Oc3ncn4nc(-c5ccccn5)nc4c32)cc1OC (configuration not stated)	37.9	1.1	9.2	-15.6	-7.4	.
Cc1cc(C(=O)N2CCN(Cc3ccccc3)CC2)ccc1[N+](=O)[O-]	24.4	-1.2	13.4	-3.2	-3.5	.
CCOC(=O)c1c(-c2cccs2)csc1NC(=O)c1ccco1	0.1	-5.0	-17.4	20.4	0.6	.
Clc1ccc(/C=C/c2nc3ccccc3[nH]2)c(Cl)c1	15.1	-17.6	-6.7	-26.6	4.0	.
